In ChEMBL document CHEMBL4130494, “Crassiflorone derivatives that inhibit Trypanosoma brucei glyceraldehyde-3-phosphate dehydrogenase (TbGAPDH) and Trypanosoma cruzi trypanothione reductase (TcTR) and display trypanocidal activity” (Eur J Med Chem, 2017):
Values after ≈ are worked out from the molar mass of the structure shown. Active and inactive are the calls of the source. The rule behind the calls is not given here.

Tests used:
[1] = Solubility in PBS after overnight incubation by nephelometry; assay type: physicochemical
786-0 = test: Cytotoxicity against human 786-O cells assessed as mitochondrial viability at 10 uM by CMXRos staining based high-content imaging analysis relative to control; assay type: cell-based; settings: 786-0, 10 µM
In short: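 786-O cells kept in RPMI-1640 with 2 mM glutamine, 10% FCS, streptomycin and penicillin G; mitochondria of live cells stained with MitoTracker Red CMXRos and imaged by high-content imaging.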

CYP3A4 = CYP3A4 (Homo sapiens, UniProt P08684); test: Inhibition of human CYP3A4 at 10 uM by P450-Glo assay relative to control; assay type: ADME
Chain of CYP3A4 (P08684 whole entry): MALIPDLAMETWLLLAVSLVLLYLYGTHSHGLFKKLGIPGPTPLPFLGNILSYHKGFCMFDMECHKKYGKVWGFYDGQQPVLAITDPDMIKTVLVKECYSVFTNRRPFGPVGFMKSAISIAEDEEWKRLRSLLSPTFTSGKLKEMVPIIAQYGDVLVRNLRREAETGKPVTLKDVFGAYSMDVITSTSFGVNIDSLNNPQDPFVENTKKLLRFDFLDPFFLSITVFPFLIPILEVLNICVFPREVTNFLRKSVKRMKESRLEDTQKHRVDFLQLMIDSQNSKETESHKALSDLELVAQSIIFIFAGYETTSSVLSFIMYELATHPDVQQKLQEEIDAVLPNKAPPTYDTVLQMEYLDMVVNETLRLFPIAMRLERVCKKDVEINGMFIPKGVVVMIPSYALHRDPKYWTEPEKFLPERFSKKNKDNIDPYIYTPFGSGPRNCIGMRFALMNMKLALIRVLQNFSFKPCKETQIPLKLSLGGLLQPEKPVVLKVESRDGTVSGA
In short: (§1)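 P450-Glo luminescent platform: CYP action on each substrate generates light; decreased light taken as inhibition.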

[2] = Solubility in pH 7.4 Hanks simulated body fluid after overnight incubation by nephelometry; assay type: physicochemical
CYP1A2 = biological target: T1, CYP1A2 (Homo sapiens, UniProt P05177); test: Inhibition of human CYP1A2 at 10 uM by P450-Glo assay relative to control; assay type: ADME; in short: as §1
T1 sequence (P05177 whole entry): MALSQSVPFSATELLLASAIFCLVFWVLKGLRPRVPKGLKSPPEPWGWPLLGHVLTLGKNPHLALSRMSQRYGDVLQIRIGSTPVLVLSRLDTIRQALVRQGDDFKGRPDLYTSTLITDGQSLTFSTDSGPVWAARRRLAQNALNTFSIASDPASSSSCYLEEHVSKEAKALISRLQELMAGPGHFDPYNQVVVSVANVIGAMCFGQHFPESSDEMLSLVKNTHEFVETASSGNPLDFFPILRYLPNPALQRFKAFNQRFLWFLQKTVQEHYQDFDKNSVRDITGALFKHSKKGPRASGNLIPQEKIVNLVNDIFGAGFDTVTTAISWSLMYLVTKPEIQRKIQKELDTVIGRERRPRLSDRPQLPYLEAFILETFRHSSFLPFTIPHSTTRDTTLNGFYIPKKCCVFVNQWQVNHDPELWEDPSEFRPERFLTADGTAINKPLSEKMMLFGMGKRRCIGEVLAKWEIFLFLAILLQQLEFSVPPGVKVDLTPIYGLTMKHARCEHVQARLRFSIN

CYP2D6 = CYP2D6 (Homo sapiens, UniProt P10635); test: Inhibition of human CYP2D6 at 10 uM by P450-Glo assay relative to control; assay type: ADME; in short: as §1
Chain of CYP2D6 (P10635 whole entry): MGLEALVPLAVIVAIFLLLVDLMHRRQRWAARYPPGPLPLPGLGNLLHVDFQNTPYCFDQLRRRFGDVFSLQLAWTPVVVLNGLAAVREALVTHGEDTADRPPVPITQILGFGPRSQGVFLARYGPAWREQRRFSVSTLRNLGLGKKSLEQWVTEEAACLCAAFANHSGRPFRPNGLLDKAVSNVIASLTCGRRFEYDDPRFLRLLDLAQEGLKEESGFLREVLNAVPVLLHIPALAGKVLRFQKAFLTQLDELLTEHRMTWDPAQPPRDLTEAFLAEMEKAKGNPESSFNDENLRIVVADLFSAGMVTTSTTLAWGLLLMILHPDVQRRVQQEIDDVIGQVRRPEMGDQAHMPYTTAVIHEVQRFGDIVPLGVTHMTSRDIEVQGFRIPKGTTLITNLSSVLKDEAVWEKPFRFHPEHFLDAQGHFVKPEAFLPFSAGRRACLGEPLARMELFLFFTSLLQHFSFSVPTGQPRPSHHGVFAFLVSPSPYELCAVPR

[3] = Cytotoxicity against human A549 cells assessed as cell growth at 10 uM by CellTiter-Glo assay relative to control; assay type: cell-based; settings: read-out: Activity
In short: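 A549 cells; cellular ATP measured by CellTiter-Glo luminescence as a proxy for cell number; paclitaxel 10 μM as positive control.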

[4] = biological target: Trypanothione reductase (Trypanosoma cruzi) (UniProt P28593); test: Inhibition of Trypanosoma cruzi trypanothione reductase assessed as reduction in NADPH consumption at 10 uM using 100 uM trypanothione disulfide as substrate by spectrophotometric method
Chain of Trypanothione reductase (Trypanosoma cruzi) (P28593 whole entry, looked up): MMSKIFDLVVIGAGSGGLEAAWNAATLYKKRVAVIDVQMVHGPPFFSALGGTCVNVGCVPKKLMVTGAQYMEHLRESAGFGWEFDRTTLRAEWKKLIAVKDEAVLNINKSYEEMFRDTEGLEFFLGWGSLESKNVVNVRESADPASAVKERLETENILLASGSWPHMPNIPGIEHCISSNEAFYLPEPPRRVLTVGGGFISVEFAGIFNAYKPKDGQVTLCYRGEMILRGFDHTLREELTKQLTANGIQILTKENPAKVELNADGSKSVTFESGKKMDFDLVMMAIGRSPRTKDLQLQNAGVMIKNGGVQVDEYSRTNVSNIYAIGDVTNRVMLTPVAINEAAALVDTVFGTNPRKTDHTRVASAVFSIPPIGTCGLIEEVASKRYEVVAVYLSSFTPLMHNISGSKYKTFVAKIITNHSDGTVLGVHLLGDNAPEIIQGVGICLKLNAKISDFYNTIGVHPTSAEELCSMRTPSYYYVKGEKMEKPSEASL
In short: (§2)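 Recombinant TcTR (5–10 mU) at 25 °C in 40 mM HEPES, 1 mM EDTA, pH 7.5, 100 μM NADPH, 5% DMSO; started with trypanothione disulfide; NADPH consumption read at 340 nm; percentage inhibition calculated.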

[5] = biological target: Trypanothione reductase (Trypanosoma cruzi) (UniProt P28593); test: Inhibition of Trypanosoma cruzi trypanothione reductase assessed as reduction in NADPH consumption at 10 uM using 40 uM trypanothione disulfide as substrate by spectrophotometric method; in short: as §2
Trypanosoma brucei = test: Inhibition of Trypanosoma brucei glyceraldehyde-3-phosphate dehydrogenase at 10 uM using GAP as substrate in presence of NAD+ by spectrophotometric method relative to control
In short: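 Recombinant TbGAPDH (200–300 μg protein) in 10 mM triethanolamine, 1.7 mM NaHCO3, 100 mM KCl, 5 mM MgSO4, 1 mM EDTA, pH 7.6, 25 °C, with 400 μM NAD+, 500 μM KH2PO4, 300 μM GAP; NAD+ reduction followed at 340 nm; inhibitors from DMSO stocks; triplicate; reported as percentage activity.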

CYP2C19 = CYP2C19 (Homo sapiens, UniProt P33261); test: Inhibition of human CYP2C19 at 10 uM by P450-Glo assay relative to control; assay type: ADME; in short: as §1
Chain of CYP2C19 (P33261 whole entry): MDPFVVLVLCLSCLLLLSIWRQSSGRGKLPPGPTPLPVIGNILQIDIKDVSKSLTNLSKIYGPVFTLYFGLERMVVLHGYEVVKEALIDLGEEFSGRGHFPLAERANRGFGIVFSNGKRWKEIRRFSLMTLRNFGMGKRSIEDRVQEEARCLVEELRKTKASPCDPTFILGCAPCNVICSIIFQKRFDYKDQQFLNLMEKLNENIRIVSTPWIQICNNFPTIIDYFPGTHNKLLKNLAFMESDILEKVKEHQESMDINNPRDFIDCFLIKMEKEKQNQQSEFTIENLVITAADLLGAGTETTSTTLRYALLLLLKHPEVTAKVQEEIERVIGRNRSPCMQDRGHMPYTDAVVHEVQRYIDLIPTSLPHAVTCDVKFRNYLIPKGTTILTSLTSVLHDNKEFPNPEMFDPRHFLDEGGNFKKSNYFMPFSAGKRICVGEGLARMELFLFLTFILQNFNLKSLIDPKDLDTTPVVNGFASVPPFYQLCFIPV

hERG (KCNH2) = hERG (KCNH2) (Homo sapiens, UniProt Q12809); test: Inhibition of Tracer Red binding to human ERG expressed in membranes at 10 uM by fluorescence polarization assay relative to control; settings: membranes expressing human ERG, probe Tracer Red
Chain of hERG (KCNH2) (Q12809 whole entry): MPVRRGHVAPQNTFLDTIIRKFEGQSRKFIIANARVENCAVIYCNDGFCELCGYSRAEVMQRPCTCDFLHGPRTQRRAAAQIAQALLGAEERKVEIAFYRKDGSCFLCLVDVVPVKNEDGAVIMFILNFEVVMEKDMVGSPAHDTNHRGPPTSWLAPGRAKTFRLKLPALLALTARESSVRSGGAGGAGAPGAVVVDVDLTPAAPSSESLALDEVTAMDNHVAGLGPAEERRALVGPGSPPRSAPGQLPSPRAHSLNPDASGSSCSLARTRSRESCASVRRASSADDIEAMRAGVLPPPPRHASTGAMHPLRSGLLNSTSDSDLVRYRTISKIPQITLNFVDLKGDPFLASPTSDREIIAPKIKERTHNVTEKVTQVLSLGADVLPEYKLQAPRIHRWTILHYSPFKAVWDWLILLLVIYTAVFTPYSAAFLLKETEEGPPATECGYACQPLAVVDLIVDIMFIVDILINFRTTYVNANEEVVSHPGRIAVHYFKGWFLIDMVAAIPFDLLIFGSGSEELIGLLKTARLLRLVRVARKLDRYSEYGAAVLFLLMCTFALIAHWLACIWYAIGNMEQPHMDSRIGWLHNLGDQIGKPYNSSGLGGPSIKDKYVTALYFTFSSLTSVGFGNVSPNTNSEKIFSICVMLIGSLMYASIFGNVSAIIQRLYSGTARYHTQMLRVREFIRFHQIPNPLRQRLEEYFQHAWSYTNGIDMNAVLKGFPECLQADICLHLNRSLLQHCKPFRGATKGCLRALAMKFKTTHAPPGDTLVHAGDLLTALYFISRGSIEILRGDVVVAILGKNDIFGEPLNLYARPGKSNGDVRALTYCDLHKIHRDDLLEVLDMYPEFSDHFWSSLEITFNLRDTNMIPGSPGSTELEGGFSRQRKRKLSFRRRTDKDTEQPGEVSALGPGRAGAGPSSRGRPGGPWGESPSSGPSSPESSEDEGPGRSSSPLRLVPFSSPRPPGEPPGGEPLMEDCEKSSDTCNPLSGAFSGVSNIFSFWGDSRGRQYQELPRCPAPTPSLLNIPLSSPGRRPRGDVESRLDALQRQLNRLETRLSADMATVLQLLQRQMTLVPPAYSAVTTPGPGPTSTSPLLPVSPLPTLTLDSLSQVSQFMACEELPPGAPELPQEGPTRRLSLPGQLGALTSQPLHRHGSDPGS
In short: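 Fluorescence polarization displacement of a high-affinity red fluorescent tracer from hERG channel–containing membrane fraction.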

CYP2C9 = CYP2C9 (Homo sapiens, UniProt P11712); test: Inhibition of human CYP2C9 at 10 uM by P450-Glo assay relative to control; assay type: ADME; in short: as §1
Chain of CYP2C9 (P11712 whole entry): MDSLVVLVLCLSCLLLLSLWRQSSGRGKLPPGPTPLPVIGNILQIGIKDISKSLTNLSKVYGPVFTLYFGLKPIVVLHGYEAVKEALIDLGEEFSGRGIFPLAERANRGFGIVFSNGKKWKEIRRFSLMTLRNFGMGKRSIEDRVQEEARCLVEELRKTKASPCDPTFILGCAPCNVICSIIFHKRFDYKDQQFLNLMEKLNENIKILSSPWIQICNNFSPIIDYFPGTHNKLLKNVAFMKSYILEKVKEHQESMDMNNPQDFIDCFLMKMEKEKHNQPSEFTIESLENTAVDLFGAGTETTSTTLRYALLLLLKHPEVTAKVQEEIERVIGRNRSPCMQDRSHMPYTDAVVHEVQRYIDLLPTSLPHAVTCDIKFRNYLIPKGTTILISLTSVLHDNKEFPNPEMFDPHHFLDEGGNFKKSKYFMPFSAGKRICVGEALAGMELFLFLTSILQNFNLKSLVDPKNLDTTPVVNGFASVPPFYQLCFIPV

Trypanothione reductase = Trypanothione reductase (Trypanosoma cruzi, UniProt P28593); test: Inhibition of Trypanosoma cruzi trypanothione reductase assessed as reduction in NADPH consumption using varying levels of trypanothione disulfide as substrate by Lineweaver-Burk plot analysis
Chain of Trypanothione reductase (P28593 whole entry): as the sequence (P28593 whole entry, looked up) above
In short: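 Recombinant T. cruzi TR (5-10 mU) at 25 °C in 40 mM HEPES, 1 mM EDTA, pH 7.5, with 100 μM NADPH and 5% DMSO. Reaction started with TS2 and NADPH consumption followed at 340 nm. TS2 varied at 20, 40, 60, 100 and 200 μM without inhibitor and at two fixed inhibitor concentrations. Inhibition type read from Lineweaver-Burk plots. Ki fitted from direct plot by non-linear least squares. Inhibitor assays run at least in duplicate.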

[6] = test system: Trypanosoma brucei brucei; test: Growth inhibition of Trypanosoma brucei brucei Lister 427 bloodstream forms at 5 uM by SYBR Green based assay relative to control; assay type: functional; settings: read-out: GI
[7] = biological target: Trypanothione reductase (Trypanosoma cruzi) (UniProt P28593); test: Inhibition of Trypanosoma cruzi trypanothione reductase assessed as reduction in NADPH consumption at 5 uM using 100 uM trypanothione disulfide as substrate by spectrophotometric method relative to control; in short: as §2
[8] = biological target: Trypanothione reductase (Trypanosoma cruzi) (UniProt P28593); test: Inhibition of Trypanosoma cruzi trypanothione reductase assessed as reduction in NADPH consumption at 5 uM using 40 uM trypanothione disulfide as substrate by spectrophotometric method relative to control; in short: as §2
[9] = biological target: T2, Pteridine reductase 1 (Leishmania major) (UniProt Q01782); test: Inhibition of Leishmania major pteridine reductase 1 assessed as reduction in conversion of dihydrobiopterin to tetrahydrobiopterin at 10 uM up to 50 mins in presence of NADPH by cytochrome c reduction coupled photometric assay relative to control
T2 sequence (whole entry): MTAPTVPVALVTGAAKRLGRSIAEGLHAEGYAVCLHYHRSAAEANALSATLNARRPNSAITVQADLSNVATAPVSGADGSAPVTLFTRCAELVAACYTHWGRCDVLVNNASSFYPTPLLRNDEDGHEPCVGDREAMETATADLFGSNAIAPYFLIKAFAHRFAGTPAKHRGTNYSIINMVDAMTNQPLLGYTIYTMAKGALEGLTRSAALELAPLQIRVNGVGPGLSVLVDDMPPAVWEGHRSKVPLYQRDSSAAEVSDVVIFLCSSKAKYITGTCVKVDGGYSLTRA

[10] = biological target: T3, Pteridine reductase, putative (Trypanosoma brucei) (UniProt Q581W1); test: Inhibition of Trypanosoma brucei pteridine reductase 1 assessed as reduction in conversion of dihydrobiopterin to tetrahydrobiopterin at 10 uM up to 50 mins in presence of NADPH by cytochrome c reduction coupled photometric assay relative to control
T3 sequence (whole entry): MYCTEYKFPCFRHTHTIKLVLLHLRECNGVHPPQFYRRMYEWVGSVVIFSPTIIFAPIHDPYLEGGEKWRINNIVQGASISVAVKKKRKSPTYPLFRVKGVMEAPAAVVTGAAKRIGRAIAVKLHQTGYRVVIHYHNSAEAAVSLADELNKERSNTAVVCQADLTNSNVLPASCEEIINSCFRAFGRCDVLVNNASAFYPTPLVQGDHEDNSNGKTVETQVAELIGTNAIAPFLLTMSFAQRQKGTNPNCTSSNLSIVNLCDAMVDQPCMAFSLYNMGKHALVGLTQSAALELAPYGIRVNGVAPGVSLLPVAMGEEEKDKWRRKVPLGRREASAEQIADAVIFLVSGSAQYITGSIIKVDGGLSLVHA

[11] = biological target: Trypanothione reductase (Trypanosoma cruzi) (UniProt P28593); test: Inhibition of Trypanosoma cruzi trypanothione reductase assessed as reduction in NADPH consumption at 2.5 uM using 40 uM trypanothione disulfide as substrate by spectrophotometric method relative to control; in short: as §2
[12] = biological target: Trypanothione reductase (Trypanosoma cruzi) (UniProt P28593); test: Inhibition of Trypanosoma cruzi trypanothione reductase assessed as reduction in NADPH consumption at 2.5 uM using 100 uM trypanothione disulfide as substrate by spectrophotometric method relative to control; in short: as §2
[13] = biological target: T3, Pteridine reductase, putative (Trypanosoma brucei); test: Inhibition of Trypanosoma brucei pteridine reductase 1 assessed as reduction in conversion of dihydrobiopterin to tetrahydrobiopterin at 25 uM up to 50 mins in presence of NADPH by cytochrome c reduction coupled photometric assay relative to control
[14] = biological target: T2, Pteridine reductase 1 (Leishmania major); test: Inhibition of Leishmania major pteridine reductase 1 assessed as reduction in conversion of dihydrobiopterin to tetrahydrobiopterin at 25 uM up to 50 mins in presence of NADPH by cytochrome c reduction coupled photometric assay relative to control

Row | SMILES | solubility kinetic [1] [µM] | Activity (786-0) [%] | inhibition at 10 µM (CYP3A4) [%] | solubility kinetic [2] [µM] | inhibition at 10 µM (CYP1A2) [%] | inhibition at 10 µM (CYP2D6) [%] | viability at 10 µM [3] [%] | inhibition [4] [%] | inhibition [5] [%] | inhibition (Trypanosoma brucei) | inhibition at 10 µM (CYP2C19) [%] | inhibition at 10 µM (hERG (KCNH2)) [%] | inhibition at 10 µM (CYP2C9) [%] | inhibition [9] [%] | further results
1 | CC(=O)Oc1cccc2c1C(=O)c1c(oc3c1c(=O)oc1ccccc13)C2=O | 35 (≈ 13.1 µg/mL) | 98.86 | 88.2 | 35 (≈ 13.1 µg/mL) | 94.6 | 106 | 157 | 37 | 37.2 | inactive | 103 | 4.02 | 92.5 | – | –
2 | c1cc2cc(-c3ccc(C4(N5CCCC5)CCCCC4)s3)ccc2[nH]1 | – | – | – | – | – | – | – | – | – | – | – | – | – | – | Ki (Trypanothione reductase): 4 µM
3 | CC(=O)Oc1cccc2c1C(=O)c1oc3c(c1C2=O)c(=O)oc1ccccc13 | 35 (≈ 13.1 µg/mL) | 90.52 | 88.7 | 35 (≈ 13.1 µg/mL) | 93.5 | 108 | 183 | – | – | inactive | 109 | 86.8 | 99.2 | – | inhibition of growth at 5 µM [6]: 38%; inhibition [7]: 35.2%; inhibition [8]: 41%
4 | O=C1c2cc3ccccc3cc2C(=O)c2c1oc1c2c(=O)oc2ccccc21 | 35 (≈ 12.8 µg/mL) | 89.59 | 7.93 | 70 (≈ 25.6 µg/mL) | 38.5 | 55 | 140 | 7.9 | 2.1 | inactive | 35.7 | 9.77 | 42.4 | 5.16 | inhibition [10]: 6.11%
5 | COc1cccc2c1C(=O)c1c(oc3c1c(=O)oc1ccccc13)C2=O | 70 (≈ 24.2 µg/mL) | 96.22 | 22.1 | 35 (≈ 12.1 µg/mL) | 87.2 | 101 | 130 | 8.1 | 20.6 | 88% | 71 | -58 | 61.6 | 2.98 | inhibition [10]: -6.79%; inhibition of growth at 5 µM [6]: 29%
6 | O=C1c2cccc(O)c2C(=O)c2c1oc1c2c(=O)oc2ccccc21 | 14 (≈ 4.65 µg/mL) | 85.82 | 9.44 | 35 (≈ 11.6 µg/mL) | 40.8 | 95.2 | 167 | – | – | – | 83.8 | 19.5 | 44.6 | -5.5 | inhibition [11]: 42.9%; inhibition [12]: 11.6%
7 | O=C1C=C(Oc2ccccc2)C(=O)c2ccccc21 | – | – | – | – | – | – | – | 29 | 23 | Active | – | – | – | – | –
8 | O=C1c2ccccc2C(=O)c2c1oc1c2c(=O)oc2ccccc21 | 70 (≈ 22.1 µg/mL) | 89.15 | 14.8 | 70 (≈ 22.1 µg/mL) | 48.2 | 71 | 146 | – | – | – | 46.1 | -20.3 | 32.4 | – | inhibition [13]: -6.44%; inhibition [14]: -0.4%; inhibition [7]: 18%; inhibition [8]: 19.1%
